STAT3 act-1 – IL-6 driven STAT3 reporter potentiators, primary screen, U3A cells, luciferase, luminescence, MLSCN library; IL-6 STAT3-luciferase reporter; 100% = signal with IL-6 EC80 alone; activation (% of control), % at 5.6 µM; 190,000 compounds, 0.91% hits;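 active = activation above the screen-wide mean of compound activation plus 3 SD, cut at about 130% in these data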;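 also: 0% = background luminescence of wells with medium and substrate only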
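Test system: human U3A cells carrying STAT3-luciferase construct; control set: IL-6-only wells as 100% reference; timing: compound pre-incubation 1 h before IL-6, then 6 h stimulation at 37 °C; also added: IL-6 stimulus at 33 ng/mL final; evaluation: % activation versus median of IL-6-stimulated wells; detection: reporter luminescence signal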
STAT3 inh – IL-6 driven STAT3 reporter inhibitors, primary screen, U3A cells, luciferase, luminescence, MLSCN library; inhibition, % at 5.5 µM; 190,000 compounds, 0.89% hits; IL-6 STAT3-luciferase reporter; host cell line lacks STAT1;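 active = inhibition above the mean inhibition across all screened compounds plus 3 SD, cut at about 44% in these data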;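 also: 0% = DMSO only wells and 100% = 100 µM nifuroxazide control wells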
PPC-1+TRAIL kill – compounds killing PPC-1 cancer cells with TRAIL present, primary screen, TRAIL potentiator project, ATPLite luminescence, uHTS; cell killing (% activity), % at 4 µM or 5 µM; AID 1443, 2008; PPC-1 cells + TRAIL, ATPLite viability luminescence; 220,000 compounds, 0.41% hits;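 active = cell killing above 50% in the first pass at 4 µM, then a duplicate retest at 5 µM averaging 50% or more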;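 also: plate controls were cells with TRAIL plus DMSO for no effect and medium-only wells lacking cells for full effect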
C8 TRAIL sens – viability loss with TRAIL in NB7+C8 cells, primary screen, TRAIL sensitizer project, cell-based, ATPlite luminescence; AID 624354, 2012; 360,000 compounds, 1% hits; inhibition (viability loss, TRAIL sensitization), % at 10 µM;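 active = compounds causing at least 50% loss of cell viability in the single-dose screen, relative to plate controls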
STAT1 blocker – STAT1 signaling inhibitors, primary screen, cell-based, HTS, luciferase reporter; NIH 3T3 STAT1-luciferase reporter, IFN-gamma, luminescence; 200,000 compounds, 0.35% hits; inhibition, % at 5.5 µM;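 active = inhibition above a set limit, the mean inhibition across all tested compounds plus 3 SD, cut at about 34% in these data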;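 also: 0% = IFN-gamma with DMSO and 100% = IFN-gamma with 300 µM nifuroxazide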
STAT3 act-2 – STAT3 reporter potentiators, retest of hits, confirmation, U3A cells, luciferase, luminescence; shares compounds with STAT3 act-1; IL-6 potentiation; U3A cells lack STAT1; 100 means same as IL-6 alone; potentiation (% of control), % at 5.7 µM; 1,200 compounds, 64% hits;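 active = percent activation of the STAT3 luciferase reporter above a set limit taken from the earlier primary screen, cut at about 130% in these data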;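 also: 0% = background signal of medium plus substrate and 100% = median of IL-6 with DMSO wells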
NFkB act 2 – NF-kB reporter activators in human cells, counter-screen for STAT3 activator project. shares compounds with STAT3 act-1. NF-kappaB reporter activation. activation (% of control), % at 5.7 µM. 1,200 compounds, 11% hits. AID 1309, 2008; in the data active = activation above about 120%;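 also: reporter induced by TNF-alpha stimulation; 100% = median of stimulated DMSO wells and 0% = no signal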
STAT1 act – STAT1 reporter activators, IFN-gamma induced, counter-screen for STAT3 activator project, cell-based, NIH 3T3, luciferase luminescence; shares compounds with STAT3 act-1; NIH 3T3 STAT1-luciferase reporter; activation (% of control), % at 5.7 µM; 1,200 compounds, 13% hits;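 active = activation above the solvent-only control well mean plus 3 SD, set per screening run, cut at about 120% in these data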;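 also: 100% = IFN-gamma with DMSO median signal so 100% means no change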
Numbers without * were called inactive; x = not tested or not shown. An excerpt weighted towards active compounds, which were near 1.8% of everything screened.

SMILES	STAT3 act-1	STAT3 inh	PPC-1+TRAIL kill	C8 TRAIL sens	STAT1 blocker	STAT3 act-2	NFkB act 2	STAT1 act
Cn1c(=O)c(/C=C/c2ccc(F)cc2)nc2ccccc21	152.3*	-51.2	10.2	5.9	-23.6	176.9*	119.8	128.6*
CN(CC(=O)Nc1ccc(F)cc1)C(=O)CNC(=O)C1CCCCC1	x	x	x	1.1	x	x	x	x
O=C/C(=C\Nc1ccc(Cl)cn1)c1nc2cc(Cl)ccc2o1	144.6*	-53.3	14.7	0.6	-3.0	127.1	107.8	97.4
N#Cc1sc2nc(-c3ccccc3)cc(C(F)(F)F)c2c1N	147.9*	-36.4	x	0.6	4.6	155.3*	104.5	112.3
Cc1ccc2cc(C#N)c(N3CCCC3)nc2c1C	140.1*	-46.5	19.5	14.4	-8.4	136.8*	116.7	132.5*
Oc1ccc(/C=N/NC(=S)Nc2cccnc2)c(O)c1O	x	x	3.7	-18.0	x	x	x	x
COc1ccccc1-c1n[nH]c(=S)n1-c1ccccc1	137.5*	-38.5	10.6	12.8	1.9	104.0	104.3	104.8
Cc1ccc(SCC(=O)OCC(=O)NC(C)c2ccc(Br)cc2)cc1 (stereo not given)	x	x	x	-10.4	x	x	x	x
COc1ccccc1N(C)S(=O)(=O)c1ccc(C(=O)NCC2CCCCC2)cc1	x	x	x	-2.7	x	x	x	x
COc1cccc(C(=O)Nc2nc3ccccc3s2)c1	x	x	x	28.8	x	x	x	x
Cc1oc(/N=C/c2ccccc2O)c(C#N)c1C	145.9*	-49.1	28.2	1.1	-5.0	156.9*	106.2	101.4
CCOC(=O)c1[nH]c2ccccc2c1NC(=O)COC	168.1*	-70.0	20.2	-13.8	17.9	165.3*	101.3	93.3
Cc1ccc(-c2cc(=O)c3cc(F)ccc3[nH]2)cc1	106.1	-10.1	8.6	33.3	-4.1	x	x	x
CC(=Nc1ccccc1)C1=C(O)C(Cc2ccccc2)NC1=O (stereo not given)	x	x	x	-7.9	x	x	x	x
O=S(=O)(Nc1nc2ccccc2nc1N1CCc2ccccc2C1)c1ccc(Cl)cc1	136.3*	-43.1	-35.0	47.9	-23.1	130.2	110.1	118.0
CN(C)C(=O)c1ccc(N/C=C(\C=O)c2nc3ccccc3o2)cc1	141.1*	-43.8	7.3	-0.8	4.6	138.1*	103.8	93.6
CC(C)c1ccccc1OCC(=O)Nc1ccc2[nH]ncc2c1	x	x	x	-0.4	x	x	x	x
Cc1cc(OCC(=O)Nc2ccccc2C(N)=O)c2c(C)cc(=O)oc2c1	x	x	x	-1.2	x	x	x	x
COc1cc(OC)cc(OC(=O)C2CCN(C3=NS(=O)(=O)c4ccccc43)CC2)c1	x	x	x	-7.6	x	x	x	x
CCC1(c2ccccc2)NC(=O)N(CC(=O)NNC(=O)c2ccoc2C)C1=O (stereo not given)	x	x	x	6.5	x	x	x	x
CCN1C[C@@H]2[C@@H]3C(=O)N(C)C(=O)[C@@H]3[C@](CC)(C1=O)N2C(=O)c1ccc(Cl)cc1	x	x	x	4.9	x	x	x	x
Cn1nc(-c2ccc(Cl)cc2)c2cc(C(=O)NC3CC3)sc21	174.0*	-85.6	-6.6	8.3	-0.9	184.7*	123.0*	135.1*
CCCc1cc(=O)[nH]c(SCC(=O)c2c[nH]c3ccccc23)n1	143.0*	-36.1	9.5	-3.9	8.6	123.0	101.7	104.3
CC1(C)Oc2ccc3ccc(=O)oc3c2/C(=C/NNC(N)=O)C1=O	x	x	x	-5.9	x	x	x	x

Bioassay records as filed in PubChem.
